The values that follow come from ChEMBL document CHEMBL1131039, “Styrylquinoline derivatives: a new class of potent HIV-1 integrase inhibitors that block HIV-1 replication in CEM cells” (J Med Chem, 1998).

Experiment [1] relates to CCRF-CEM. Briefly: Antiviral activity was measured as IC90 by calculating amount of virus present in CEM cells by P24 ELISA test. It counts as functional. As to conditions: Homo sapiens. A digest of the protocol:
(§1)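 Same CEM/HIV-1 PLN4-3 infection scheme: virus washed off after 2 h, compound in DMSO added in fresh medium, supernatants harvested 72 h post-infection. Viral load measured as virion-associated p24 antigen by ELISA in the culture supernatants.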

Experiment [2] relates to CCRF-CEM. Briefly: (§2) Cytotoxicity (TC90) was measured by MTT transformation assay. Type of experiment: functional, Homo sapiens. (In general: Tetrazolium assays rely on reduction of a dye to a coloured formazan, in cell work by metabolically active cells.)
Experiment [3] has as its system CCRF-CEM. The experiment can be described thus: Toxicity was measured by MTT assay after 72 hours at 100 uM. It counts as functional, Homo sapiens. A digest of the protocol:
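Infected CEM cells exposed to compounds (in DMSO) at 100 μM; viability after 72 h by MTT. MTT (7.5 mg/mL in phosphate buffer) added per well, 4 h at 37 °C under CO2. Formazan dissolved in 10% SDS, 10 mM HCl, absorbance at 570 nm. Average of three experiments.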

Experiment [4] addresses T1, Human immunodeficiency virus type 1 integrase (Human immunodeficiency virus 1, UniProt Q7ZJM1). Briefly: HIV integrase inhibitory potency was evaluated as IC50 on 3' processing of target DNA.
The subject of experiment [5] is CCRF-CEM. Briefly: Cytotoxicity (TC50) was measured by MTT transformation assay. Type of experiment: functional. As to conditions: Homo sapiens, read-out: TC50 (the source's name).
In experiment [6] the test system is Human immunodeficiency virus 1. Briefly: Effect upon disintegration catalyzed by the deletion mutant. It counts as functional.
Experiment [7] relates to CCRF-CEM. The experiment can be described thus: Antiviral activity was measured as IC50 by calculating amount of virus present in CEM cells by P24 ELISA test. Conditions: Homo sapiens. It counts as functional, cell-based. A digest of the protocol: as §1
For experiment [8], the target named is T1, Human immunodeficiency virus type 1 integrase. The experiment can be described thus: In vitro anti-HIV integrase activity against integration (strand transfer) of target plasmid.
Experiment [9] concerns CCRF-CEM. Briefly: Toxicity was measured by MTT assay after 120 hours at 100 uM. Type of experiment: functional, Homo sapiens. A digest of the protocol: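 Infected CEM cells exposed to compounds at 100 μM; viability assessed 120 h after infection by MTT transformation assay (formazan solubilized in SDS/HCl, absorbance at 570 nm).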
The test system of experiment [10] is CCRF-CEM. The experiment can be described thus: Antiviral activity was measured as IC90 by calculating amount of virus present in CEM cells by beta-galactosidase assay. Type of experiment: functional. Conditions: Homo sapiens. The essentials:
(§3)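 HIV-1 PLN4-3 (cell-free virus from CEM transfection) infection of CEM cells (RPMI-1640, 10% FCS), triplicate wells. Virus removed at 2 h, compounds in DMSO added in fresh medium at increasing concentrations. Supernatants taken at 72 h and used to infect HeLaCD4+-β-gal (P4) cells for 24 h. Lysate incubated with CPRG for 1 h, read at 570 nm. Average of three experiments.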

In experiment [11] the test system is CCRF-CEM. The experiment can be described thus: Antiviral activity was measured as IC25 by calculating amount of virus present in CEM cells by beta-galactosidase assay. Type of experiment: functional. As to conditions: Homo sapiens. A digest of the protocol: as §3
The subject of experiment [12] is CCRF-CEM. The experiment can be described thus: Antiviral activity was measured as IC50 by calculating amount of virus present in CEM cells by beta-galactosidase assay. Type of experiment: functional, cell-based. Conditions: Homo sapiens. A digest of the protocol: as §3
In experiment [13] the test system is CCRF-CEM. The experiment can be described thus: Antiviral activity was measured as IC50 by calculating amount of virus present in CEM cells by P4 infection. Type of experiment: functional, cell-based. Conditions: Homo sapiens. The essentials: as §3
Experiment [14] has as its system CCRF-CEM. Briefly: Antiviral activity was measured as IC90 by calculating amount of virus present in CEM cells by P4 infection. As to conditions: Homo sapiens. Type of experiment: functional. The essentials:
as §3

Experiment [15] has as its system CCRF-CEM. The description is as §2. Type of experiment: functional. As to conditions: Homo sapiens.
The target in experiment [16] is T1, Human immunodeficiency virus type 1 integrase. The experiment can be described thus: In vitro anti-HIV integrase activity against 3' processing of target plasmid. The essentials:
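Buffer: 20 mM Tris pH 7.2, 30 mM NaCl, 10% glycerol, 10 mM DTT, 0.01% NP40 and 10 mM MnCl2. Compounds were tested over a concentration range, and IC50 was taken for inhibition of 3'-processing.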

T1 sequence (Q7ZJM1 whole entry): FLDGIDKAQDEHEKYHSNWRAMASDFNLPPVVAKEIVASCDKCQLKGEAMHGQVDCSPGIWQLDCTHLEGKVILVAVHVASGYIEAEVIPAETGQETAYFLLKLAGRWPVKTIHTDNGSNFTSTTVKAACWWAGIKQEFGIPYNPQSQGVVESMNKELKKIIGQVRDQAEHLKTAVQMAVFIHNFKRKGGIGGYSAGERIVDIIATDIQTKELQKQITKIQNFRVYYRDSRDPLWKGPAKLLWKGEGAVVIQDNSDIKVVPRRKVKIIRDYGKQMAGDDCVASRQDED

Take `O=C([O-])c1ccc2ccc(/C=C/c3ccc(O)c(O)c3)nc2c1O.[Na+]`: the IC90 with CCRF-CEM [1] was greater than 100 µM. In the experiment on CCRF-CEM [2], this compound came in with a TC90 greater than 100 µM. In the experiment with CCRF-CEM [3], this compound had a Toxicity of 0%. Also, the IC50 in experiment [4] was 0.8 µM; in [6] (Human immunodeficiency virus 1), 700 nM; in the experiment on CCRF-CEM [7], 20 µM. The CC50 with CCRF-CEM [5] is greater than 100 µM.

As to `CC(=O)Oc1cccc2ccc(/C=C/c3ccccc3)nc12`, the IC50 in experiment [4] and in experiment [8] was greater than 100 µM throughout.

`O=C(O)c1ccc2ccc(/C=C/c3cc(O)c(O)c(O)c3)nc2c1O` [listing 1 of 2 here] had an IC50 in [4] of 0.26 µM.

In the case of `O=C(O)c1ccc2ccc(/C=C/c3ccc(O)cc3O)nc2c1O`, the Toxicity is less than 10% in the experiment on CCRF-CEM [9] and 0% in the experiment on CCRF-CEM [3]. In the experiment on CCRF-CEM [2], the TC90 is greater than 100 µM. For the same compound, the IC50 was 3.7 µM in experiment [4], 2.8 µM in experiment [8], 2500 nM in experiment [6] (Human immunodeficiency virus 1) and 79.8 µM with CCRF-CEM [12]. In addition, the IC90 in the experiment on CCRF-CEM [10] was greater than 100 µM. Moreover, the CC50 in the experiment with CCRF-CEM [5] is greater than 100 µM. Further, in the experiment with CCRF-CEM [11], the IC25 was 26.3 µM.

In turn, `O=C(O)c1ccc2ccc(/C=C/c3cc(O)c(O)c(O)c3)nc2c1O` [listing 2 of 2 here] had a TC90 in the experiment on CCRF-CEM [2] of 93.3 µM. Further, in the experiment with CCRF-CEM [3], the Toxicity is 100%. Moreover, the IC50 is 0.3 µM in [4], 0.4 µM in experiment [8], 240 nM in [6] (Human immunodeficiency virus 1) and 1.2 µM with CCRF-CEM [12]. For the same compound, in the experiment on CCRF-CEM [10], the IC90 is 10.7 µM. In addition, in the experiment with CCRF-CEM [5], the CC50 was 10.7 µM. The IC25 with CCRF-CEM [11] is 0.4 µM.

In the case of `O=C(O)c1ccc2ccc(/C=C/c3ccc(O)c(O)c3)nc2c1O`, the IC50 with CCRF-CEM [13] was 1300 nM; in [4] it was 2.4 µM; in experiment [8] it was 1 µM; in experiment [6], 900 nM. Also, the Toxicity with CCRF-CEM [9] was less than 10%; in the experiment with CCRF-CEM [3], 0%. In the experiment with CCRF-CEM [2], this compound registered a TC90 greater than 100 µM. In addition, the IC25 with CCRF-CEM [11] was 0.46 µM. Moreover, the IC90 in the experiment with CCRF-CEM [14] is 12.3 µM.

With `Cc1ccc2ccc(C(=O)O)c(O)c2n1`, the TC90 with CCRF-CEM [2] is greater than 100 µM. The same compound had a Toxicity with CCRF-CEM [3] of 0%. Besides, the IC50 in [4] was greater than 100 µM; in experiment [8], 114 µM; in the experiment with CCRF-CEM [12], greater than 100 µM. Also, the IC90 with CCRF-CEM [10] was greater than 100 µM. For the same compound, the CC50 in the experiment with CCRF-CEM [5] was greater than 100 µM. In addition, the IC25 with CCRF-CEM [11] is greater than 100 µM.

`Cc1ccc2cccc(OC(=O)/C=C/c3ccc(O)c(O)c3)c2n1`: the IC50 in experiment [4] and in experiment [8] was greater than 100 µM throughout.

Turning to `COc1ccc(/C=C/C(=O)Oc2cccc3ccc(C)nc23)cc1OC`, the concentration for half-maximal inhibition (IC50) in experiment [4] and in experiment [8] was greater than 100 µM throughout.

`Oc1ccc(/C=C/c2ccc3cccc(O)c3n2)cc1O` had a TC90 in the experiment with CCRF-CEM [2] of 71 µM. The Toxicity with CCRF-CEM [3] came out at 99%. Further, the IC50 was 7.4 µM in [4], 2.4 µM in experiment [8], 2500 nM in experiment [6] (Human immunodeficiency virus 1) and 3.6 µM with CCRF-CEM [12]. In addition, in the experiment on CCRF-CEM [5], the CC50 was 8.1 µM. Also, the IC25 in the experiment with CCRF-CEM [11] is 1.2 µM.

Turning to `Nc1cccc2ccc(/C=C/c3ccc(O)c(O)c3)nc12`, the IC50 in experiment [4] and in [8] was greater than 100 µM each time.

On to `CC(=O)Oc1ccc(/C=C/c2ccc3cccc(OC(C)=O)c3n2)cc1OC(C)=O`, for which the IC50 in experiment [4] and in experiment [8] was greater than 100 µM each time.

`N#Cc1ccc2ccc(/C=C/c3ccc(O)c(O)c3)nc2c1O` yielded a TC90 in the experiment on CCRF-CEM [2] of 56.3 µM. Besides, the IC50 was found to be 3 µM in [4] and 3600 nM in [6] (Human immunodeficiency virus 1). The CC50 with CCRF-CEM [5] was 6.2 µM.

`O=C(O)c1cc(/C=C/c2ccc3ccc(C(=O)O)c(O)c3n2)ccc1O`: the Toxicity with CCRF-CEM [9] and in the experiment with CCRF-CEM [3] was 0% each time. This compound registered a TC90 with CCRF-CEM [2] greater than 100 µM. The IC50 is 2.7 µM in [4], 0.6 µM in experiment [8], 600 nM in experiment [6] (Human immunodeficiency virus 1) and 62 µM with CCRF-CEM [12]. Also, the IC90 in the experiment on CCRF-CEM [10] is greater than 100 µM. The CC50 in the experiment with CCRF-CEM [5] was greater than 100 µM. In addition, the concentration for an effect of 25% (IC25) in the experiment on CCRF-CEM [11] is 20.9 µM.

For `Oc1cccc2ccc(/C=C/c3ccccc3)nc12`, the TC90 in the experiment with CCRF-CEM [15] is greater than 100 µM. For the same compound, the IC50 in [4] and in experiment [8] was greater than 100 µM throughout. Also, the CC50 with CCRF-CEM [5] came out at 50.1 µM.

On to `O=[N+]([O-])c1cccc2ccc(/C=C/c3ccc(O)c(O)c3)nc12`, for which the IC50 in [4] and in experiment [8] was greater than 100 µM throughout.

Consider `Oc1cccc2ccc(/C=C/c3ccc4cccc(O)c4n3)nc12`, for which the IC50 in experiment [4] is greater than 100 µM.

On to `Oc1ccc(/C=C/c2ccc3ccc(/C=C/c4ccc(O)c(O)c4)c(O)c3n2)cc1O`, for which the 50% inhibitory concentration (IC50) in experiment [4] was 2.2 µM; in experiment [8], 3.4 µM.

Compound `Oc1ccc(/C=C/c2ccc3ccccc3n2)cc1O` registered a TC90 with CCRF-CEM [15] of 100 µM. The IC50 in [4] is greater than 100 µM. Also, the CC50 in the experiment on CCRF-CEM [5] is 12.3 µM.

Turning to `Cc1ccc2cccc(O)c2n1` [8-HYDROXY QUINALDINE], the IC50 in experiment [8] and in experiment [16] was greater than 100 µM throughout.

As usually defined, the IC90 is the concentration at which the effect reaches the 90% level. As usually defined, the IC50 is the concentration needed to halve the response being measured. For orientation: IC25 means the point of the concentration-response curve where the effect stands at 25%.
